Variants at the floor of the assay were thinned out.

Results on 37 variants are retold here after the RNAGym collection of RNA variant scans (doi:10.1126/science.aae0568).

The labels stand for the following.
B1: tRNA (parent)
chain: GUUCCGUUGGCGUAAUGGUAACGCGUCUCCCUCCUAAGGAGAAGACUGCGGGUUCGAGUCCCGUACGGAACG

The variants in the data set derive from B1. Description: yeast fitness relative to wild type (ratio to wild type); higher = fitter; tRNA-Arg(CCU), competitive growth, 37 C, YPD. Summed up: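 A pool of Saccharomyces cerevisiae strains, each with a tRNA-Arg(CCU) gene variant at the native genomic locus, was competed in YPD at 37°C for 24 hours across six parallel replicates. The variants had been chemically synthesised at a 3% per-site mutation rate over 69 sites, and gene amplicons before and after competition were read by 100-nucleotide paired-end sequencing. Darwinian fitness relative to wild type rested on changes in genotype frequencies. Genotypes required ≥ 100 starting reads, and estimates < 0.5 were set to 0.5.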
For the variant GUUCAGUUGGCGUAAUGGUAACCCGUCUCCCGCCUAAGGAGAAGACUGCGGGUUCGAGUCCCGUACGGUACG, the yeast fitness was no more than 0.5.
For GUUCAGAUGGCGUAAUGGUAACGCGUCUCCCUCCUCACGAGAAGACUGCGGGUUUGAGUCCAGUACGGAACG, the yeast fitness was no more than 0.5.
The same measure for GUUCAGUUGGCGUAAUGGUAACGCGUCUCCCUCCUAAGGACAAGACUGCGGGUUCGAGUCCCGUACGGAACG: 0.779.
Take GUUCAGUAGGCGUAAUGGUAACGCGUCUCCCUCCUAAGGAGAAGAGUGCGGGUUCGAGUCCCGUACGGAACG: the yeast fitness was no more than 0.5.
The result for GUUCAGAUGGCGUAAUGGUAGCGCGUCUCCCUCCUAAGGAGAAGACUGCGGGUUCGAGUCGCGUAGGGAACG reads no more than 0.5; that for GUUCAGAUGGCGUAAUGGUAACGCGUCUCCCUCCUAAGAAGAAGACUGCGGGUUCGAGUUCAGUACGGAACG, no more than 0.5.
Take GUUCAGUUGGCGUAAUCCUAACGCGUCUCCCUCCUAAGGAGAAGACUGCGGGUUCGAAGCCCGUACGGAACG: the yeast fitness was found to be 0.535.
For the variant GUUCAGUUGGCGUAAUGGUAACGCGUCUCCCUCCUAAGGAAAAGACUGCGGGUUCGCGUCCAGUACGGAACG, the yeast fitness stood at 0.54.
Turning to GUUCAGCUGGCGUAAUGGAAACGCGUCUCCCUCCUAACGAGGAGACUGCGGGUUCGAGUCCCGUACGGAACG, the yeast fitness was no more than 0.5.
As for GUUCAGGUGGCGUCAGGGUAACGCGUCUCCCUCCUAAGGAGAGGACUGCGGGCUCGAGUCCGGUACGGAACG, the yeast fitness was no more than 0.5.
Take GUUCAGAUGGCGUAAUGGUAGCGCGUCUCCCUCCUAAGGAGAAGACUGCGGGUUCGAGUCCCGUACCGAACG: the yeast fitness amounted to 0.541.
As for GUUCAGUUGGCGUAAUGGUAACGCGUCUCCCUCCUAAUGAGAAGACUGCGGGUUAGAGUCCCGUACGGAACG, the yeast fitness was no more than 0.5.
As to GUUCAGUUGGCGUAAUGGUAACGCGUCUCCCUCCUAAGGAGAAGACUGCGAGUUCGAGUCCCGUACGGAACG, the yeast fitness was found to be 0.71.
On to GUUCAGUUGGCGUAAUGGUAACGCGUCUCCCUCCUAAGAAGAAAACUGCGGGUUCGAGUCCCGUACGGAACG, for which the yeast fitness stood at 0.62.
In the case of GUUCAGUUGGCGUAAUGGUAACCCGUCUCCCUCCUAAGGACAAGACUGCCGGUUCGAGUCCCGUACGGAACG, the yeast fitness was no more than 0.5.
Take GUUCAGUUGGCGAAAUGGUAACGCGUCUCCCCCCAAAGGAGAAGACUGCGGGUUCGAGCCCCGUACGGAUCG: the yeast fitness is 0.547.
Turning to GUUCAGUUGGCGUAAUGGUAACCCGUCUCCCUCCUAAGGAGAAGACUGCCGGUUCGAGUCCCGUACGGAACG, the yeast fitness is no more than 0.5.
With GUUCAGUUGGCGCAAUGGUAACGCGUAGCCCUCCUAAGGAGAAGACUGCGGGUUCGAGUCCCGUACUGAACG, the yeast fitness is no more than 0.5.
For the variant GUUCAGCUGGCGUAAUGGUAACGCGUCUCCCACCUAAGGAGAAGACUGCGGCUUUGAGUCCCGUAUGGAACG, the yeast fitness is no more than 0.5.
Consider GUUCAGUUGGCGUAAUGGUAACGCGUCUCCCUCCUAAGGAGAAGACUGCCGGUUCGAGUCCCGCACGGAACG, for which the yeast fitness is 0.73.
For GUUCAGUUGGCGUAAUGGUAACAUGUCUCCCUCCUCAGGAGAAGACUGCGGGUUCGAGUCCCGUACGGAACG, the yeast fitness was no more than 0.5.
As for GUUCAGUUGGCGUAAUGAUAACGCGUCUCCCUCCUAAGGAGAAGACUGCGGAUUGGAGUCCCGUACGGAACG, the yeast fitness worked out at 0.526.
The same measure for GUUCAGUUGGCGUAAUGGUAACGCGUCUCCCUCCUAAGGAGAAGACUCCGGGUUCGUGUCCCGUACGGAACG: no more than 0.5; for GUUCAGUUGGCGUAAUGGUAACGCGUCUCCCUCCUAAGGAGAAGACUCCGGGUUCGGGUCCCGUACGGAACG: 0.557.
The result for GUUCAGUUGGCGUAAUGCUAACGCGUCUCCCUCCUAAGGAGAAGACUGCAGGUUCGAGUCCCGUACGGAACG reads no more than 0.5.
The result for GUUCAGUUGGCGUAAUGGUAACGCGUCUCCCUCCUAAGCAGAAGAAUGCGGGUUCGAGUGCCGUACGGAACG reads no more than 0.5.
For GUUCAGUUGGCGUAAUGGUAACCCGUCUCCCUCCUAAGGAGAAGACUGCGGGUUCGAGUCGUGUAUGGAACG, the yeast fitness is no more than 0.5.
Regarding GUUCAGUUGGCGAAAUGGUAACGCGUGUCCCUCCUAGGGAGAAGACUGCGGGUUCGAGUCCCGUACGGAACG, the yeast fitness was no more than 0.5.
Regarding GUUCAGUUGGCGUAAUGGUAACGCGUCUCCCUCCUAAGGAGAAGACUGCCGGUUCGAGUCCCGUACGGAACG, the yeast fitness was 0.626.
The same measure for GUUCAGUUGGCGAAAUGGUAACGCGUCUCUCUCCUAAGGAGAAGCCUGCGGGUUCGAGUCCCGUACGGAACG: no more than 0.5.
Regarding GUUCAGUUGGCGUAAUGGUAACACGUCUCCCUCCUAAGCACAAGACUGCGGGUUCGAGUCCCGUACGGACCG, the yeast fitness is no more than 0.5.
Consider GUUCAGUUGGCGUAAUGGUAACGCGUCUCCCUCCUAAGGAGAAGACUGCGGCUUCGAGUCCCGUACGGAACG, for which the yeast fitness stood at 0.567.
In the case of GUUCAGUUGGCGUAAUGGUAACGCGUCUCCCUCCUAAGGAGAAGACUGCGGAUUCGAGUCCCGUACGGAACG, the yeast fitness is 0.641.
For the variant GUUCAGUUGGCGUAAUGGUAACGCGUCUCCCUCCUAAGAAGAAGACUGCGGGUUCGAGUUCAGUACGGAACG, the yeast fitness came out at 0.557.
Turning to GUUCAGUUGGCGUAAUGGUAACGCGUCUCCCUCCUAAGGAGAAGACUGCGGGUUCGAUUCCCGUACGGAACG, the yeast fitness worked out at 0.946.
For the variant GUUCAGUUGGCGUAAUGGUAACGCGUCUCCCUCCUAAGGAGAAGACUCCGGGUUCGAGUCCCGUACGGAACG, the yeast fitness is 0.953.
Turning to GUUCAGUCGGCGUAAUGGUAACGCGUCUCGGUCCUAAGGAGAAGACUGCGGGUUCGAGUCCCGUCCGGAACG, the yeast fitness was no more than 0.5.
